Assay results taken from ChEMBL document CHEMBL4004827, “Exploration of DAPI analogues: Synthesis, antitrypanosomal activity, DNA binding and fluorescence properties” (Eur J Med Chem, 2017).
Calls of active or inactive are those of the source. The rule behind the calls is not given here.

Legend:
[1] = tested on: Trypanosoma brucei rhodesiense; test: Antitrypanosomal activity against Trypanosoma brucei rhodesiense STIB900 infected in NMRI mouse assessed as aparasitemic mouse at 5 mg/kg, ip for 4 consecutive days starting from day 3 post infection measured up to day 60 post infection relative to control; type: functional
Summary of the method: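 STIB900 acute-stage mouse model of T. b. rhodesiense infection; compound given intraperitoneally at 5 mg/kg daily for four consecutive days (4 × 5 mg/kg), 4 infected mice per group; cure rate reported as mice cured out of 4.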

L6 = test: Cytotoxicity against rat L6 cells; type: cell-based
Mus musculus = test: Toxicity in NMRI mouse infected with Trypanosoma brucei rhodesiense STIB900 assessed as death at 5 mg/kg, ip for 4 consecutive days starting from day 3 post infection; type: organism-based; settings: in vivo
Summary of the method: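 Acute-stage STIB900 mouse model, four infected mice per compound, given 5 mg/kg intraperitoneally once daily on four consecutive days (4 × 5 mg/kg). Deaths among treated mice were counted out of 4, alongside cure of survivors. Other protocol details follow an earlier report.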

[2] = Binding affinity to poly(dA-dT)n DNA (unknown origin) assessed as change in melting temperature at 0.3 molar ratio of compound:DNA by spectrophotometric analysis
Summary of the method: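 Thermal melting with poly(dA-dT) in CAC 10 buffer (10 mM cacodylic acid, 1 mM EDTA, 100 mM NaCl, pH 7.0), 1 cm quartz cuvettes, heated at 0.5 °C/min. DNA concentration set by absorbance at 260 nm; 0.3 mol compound per mol DNA, DNA alone as control. Tm taken from peak of first-derivative (dA/dT) curve; ΔTm = Tm complex − Tm free DNA.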

[3] = Selectivity index, ratio of IC50 for rat L6 cells to IC50 for Trypanosoma brucei rhodesiense STIB900 bloodstream forms; type: toxicity; settings: read-out: Ratio IC50
Summary of the method: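 Selectivity index calculated as IC50 in L6 cells divided by IC50 against T. b. rhodesiense STIB900.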

[4] = tested on: Trypanosoma brucei rhodesiense; test: Antitrypanosomal activity against Trypanosoma brucei rhodesiense STIB900 bloodstream forms after 70 hrs by Alamar blue assay; type: functional; settings: STIB900, 70 h
Summary of the method: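 In vitro viability assay on T. b. rhodesiense strain STIB900; values are the average of duplicate determinations.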

[5] = tested on: Trypanosoma brucei rhodesiense; test: Potency index, ratio of DAPI IC50 to compound IC50 for Trypanosoma brucei rhodesiense STIB900 bloodstream forms; type: functional
[6] = Binding affinity to poly(dA-dT)n DNA minor groove (unknown origin) assessed as positive induced CD signal at 1:20 to 5:20 molar ratio of compound:DNA by CD spectroscopic analysis
Summary of the method: (§1)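 CD spectra recorded at 25 °C in MES 10 buffer (10 mM MES, 100 mM NaCl, 1 mM EDTA) over a series of compound-to-DNA ratios.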

[7] = Binding affinity to poly(dA-dT)n DNA minor groove (unknown origin) assessed as positive induced CD signal at 1:20 to 8:20 molar ratio of compound:DNA by CD spectroscopic analysis; summary of the method: as §1

## N=C(N)c1ccc2cc(-c3ccc(C(=N)N)o3)[nH]c2c1
[1]
  Activity: inactive
L6
  IC50: 7200 nM
Mus musculus
  Activity: Toxic
[2]
  ΔTm: 11 °C
[3]
  selectivity ratio: 800
[4]
  IC50: 9 nM
[5]
  Ratio IC50: 2 - 6

## Cc1cc(-c2cc3ccc(C(=N)N)cc3[nH]2)ccc1C(=N)N
[1]
  Activity: 75%
L6
  IC50: 15700 nM
[2]
  ΔTm: > 26 °C
[3]
  selectivity ratio: 3140
[4]
  IC50: 5 nM
[5]
  Ratio IC50: 2 - 6

## COc1cc(C(=N)N)ccc1-c1cc2ccc(C(=N)N)cc2[nH]1
[1]
  Activity: 100%
L6
  IC50: 29600 nM
[6]
  Activity: Active
[2]
  ΔTm: > 26 °C
[3]
  selectivity ratio: 4880
[4]
  IC50: 6 nM
[5]
  Ratio IC50: 2 - 6

## N=C(N)c1ccc(-c2cc3cc(C(=N)N)ccc3[nH]2)nc1
[1]
  Activity: 100%
L6
  IC50: 21300 nM
[2]
  ΔTm: > 26 °C
[3]
  selectivity ratio: 5320
[4]
  IC50: 4 nM
[5]
  Ratio IC50: 2 - 6

## N=C(N)c1ccc2cc(-c3ccc(C(=N)N)nc3)[nH]c2c1
[1]
  Activity: 25%
L6
  IC50: 2000 nM
[2]
  ΔTm: 15.3 °C
[3]
  selectivity ratio: 667
[4]
  IC50: 3 nM
[5]
  Ratio IC50: 2 - 6

## N=C(N)c1ccc(-c2cc3ccc(C(=N)N)cc3[nH]2)cc1 [DAPI]
[6]
  Activity: Active
[2]
  ΔTm: > 27 °C
[3]
  selectivity ratio: 48

## N=C(N)c1ccc(-c2cc3cc(C(=N)N)ccc3[nH]2)cc1
[2]
  ΔTm: 19.2 °C

## N=C(N)c1ccc2cc(-c3ccc(C(=N)N)s3)[nH]c2c1
L6
  IC50: 4500 nM
[2]
  ΔTm: 10 °C
[3]
  selectivity ratio: 409
[4]
  IC50: 11 nM
[5]
  Ratio IC50: 2 - 6

## N=C(N)c1ccc(-c2cc3ccc(C(=N)N)cc3[nH]2)nc1
[1]
  Activity: 100%
L6
  IC50: 3200 nM
[7]
  Activity: Active
[2]
  ΔTm: 22.1 °C
[3]
  selectivity ratio: 133
[4]
  IC50: 24 nM

## N=C(N)c1ccc2[nH]c(-c3ccc(C(=N)N)nc3)cc2c1
[1]
  Activity: 25%
L6
  IC50: 1800 nM
[2]
  ΔTm: 12.1 °C
[3]
  selectivity ratio: 394
[4]
  IC50: 5 nM
[5]
  Ratio IC50: 2 - 6

## N=C(N)c1ccc2[nH]c(-c3ccc(C(=N)N)o3)cc2c1
[1]
  Activity: 100%
L6
  IC50: 2700 nM
[6]
  Activity: Active
[2]
  ΔTm: 21.4 °C
[3]
  selectivity ratio: 900
[4]
  IC50: 3 nM
[5]
  Ratio IC50: 2 - 6

## COc1ccc(-c2cc3ccc(C(=N)N)cc3[nH]2)cc1
L6
  IC50: 29000 nM
[2]
  ΔTm: 12.6 °C
[3]
  selectivity ratio: 6
[4]
  IC50: 4870 nM

## Cc1cc(-c2cc3cc(C(=N)N)ccc3[nH]2)ccc1C(=N)N
[1]
  Activity: 75%
L6
  IC50: 23500 nM
[2]
  ΔTm: 15.3 °C
[3]
  selectivity ratio: 7830
[4]
  IC50: 3 nM
[5]
  Ratio IC50: 2 - 6
